Legend:
[1] = Distribution ratio in cortex and cerebellum was determined after 240 min of intravenous administration of the compound; [125I]- is used as radioactive isotope; format: ADME, tissue-based; conditions: rat, 4 h
Method in brief: (§1)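 After femoral-vein injection of 10 μCi [¹²⁵I] tracer in 0.2 mL saline under ether anaesthesia (three rats per group), brain regions were dissected, weighed and counted: cortex (frontal plus occipital), hippocampus, hypothalamus and cerebellum. %dose/g was calculated against a diluted injected-dose standard. Ratio = (region − cerebellum)/cerebellum on a %dose/g basis, with cerebellum as the background region.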

[2] = Biodistribution in rat kidney was determined after 30 min of intravenous administration of the compound; [125I]- is used as radioactive isotope; format: ADME, organism-based; conditions: in vivo, 0.5 h
Method in brief: (§2)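 Rats under ether anesthesia, three per group, received 10 μCi tracer in 0.2 mL saline into the femoral vein. They were killed by cardiac excision under ether at each time point. Organs were removed, weighed and counted. Percent dose per organ was calculated against a 1%-of-injected-dose standard counted at the same time.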

[3] = Biodistribution in rat liver was determined after 60 min of intravenous administration of the compound; [125I]- is used as radioactive isotope; format: ADME, organism-based; conditions: in vivo, 1 h; method in brief: as §2
[4] = Biodistribution in rat brain was determined after 30 min of intravenous administration of the compound; [125I]- is used as radioactive isotope; format: ADME, organism-based; conditions: in vivo, 0.5 h; method in brief: as §2
[5] = Distribution ratio in striatum and cerebellum was determined after 60 min of intravenous administration of the compound; [125I]- is used as radioactive isotope; format: ADME, tissue-based; conditions: rat, 1 h
Method in brief: (§3)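 Rats, three per group, given 10 μCi tracer in 0.2 mL saline into the femoral vein under ether anesthesia, then killed by cardiac excision at the stated time. Brain regions were dissected, weighed and counted. Percent dose/g was calculated against a 1% diluted aliquot of the injected dose. The ratio is (region − cerebellum)/cerebellum on a % dose/g basis, with cerebellum as background.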

[6] = target: Sodium-dependent dopamine transporter (Homo sapiens, UniProt Q01959); experiment: Binding affinity for dopamine transporter expressed in […] cells; format: cell-based
Method in brief: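 Membranes from confluent pig kidney LLC-PK₁ cells stably expressing the respective transporter, homogenized and pelleted, 30–40 μg protein. Incubated with 0.4 nM [¹²⁵I]IPT or [¹²⁵I]IDAM and 8–10 competitor concentrations (10⁻¹⁰ to 10⁻⁵ M) in 50 mM Tris-HCl pH 7.4, 120 mM NaCl, 0.1% BSA, 1 h at room temperature. Nonspecific binding was defined with 10 μM CFT for IPT and 1 μM IDAM for IDAM. Filtration, gamma counting, nonlinear regression for Ki.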

[7] = Distribution ratio in striatum and cerebellum was determined after 11 hrs of intravenous administration of the compound; [125I]- is used as radioactive isotope; format: ADME, tissue-based; conditions: rat; method in brief: as §3
[8] = Regional brain distribution in rat cortex was determined after 240 min of intravenous administration of the compound; [125I]- is used as radioactive isotope; format: ADME; conditions: in vivo, 4 h
Method in brief: (§4)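 Rats, three per group, injected with 10 μCi tracer in 0.2 mL saline via the femoral vein under ether anesthesia and killed by cardiac excision at the stated time. Cortex (frontal plus occipital), striatum, hippocampus, cerebellum and hypothalamus were dissected, weighed and gamma-counted. Values are % dose/g, calculated by comparison with counts of a 100-fold diluted aliquot of the injected dose.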

[9] = Regional brain distribution in rat cortex was determined after 2 min of intravenous administration of the compound; [125I]- is used as radioactive isotope; format: ADME; conditions: in vivo; method in brief: as §4
[10] = Biodistribution in rat brain was determined after 120 min of intravenous administration of the compound; [125I]- is used as radioactive isotope; format: ADME, organism-based; conditions: in vivo, 2 h; method in brief: as §2
[11] = Regional brain distribution in rat hippocampus was determined after 24 hours of intravenous administration of the compound; [125I]- is used as radioactive isotope; format: ADME, tissue-based; conditions: in vivo; method in brief: as §4
[12] = Biodistribution in rat brain was determined after 2 min of intravenous administration of the compound; [125I]- is used as radioactive isotope; format: ADME, organism-based; conditions: in vivo; method in brief: as §2
[13] = Distribution ratio in hippocampus and cerebellum was determined after 240 min of intravenous administration of the compound; [125I]- is used as radioactive isotope; format: ADME, tissue-based; conditions: rat, 4 h; method in brief: as §1
[14] = Distribution ratio in hippocampus and cerebellum was determined after 120 min of intravenous administration of the compound; [125I]- is used as radioactive isotope; format: ADME, tissue-based; conditions: rat, 2 h; method in brief: as §1
[15] = Biodistribution in rat kidney was determined after 24 hours of intravenous administration of the compound; [125I]- is used as radioactive isotope; format: ADME, organism-based; conditions: in vivo; method in brief: as §2
[16] = Regional brain distribution in rat striatum was determined after 30 min of intravenous administration of the compound; [125I]- is used as radioactive isotope; format: ADME, tissue-based; conditions: in vivo, 0.5 h; method in brief: as §4
[17] = Biodistribution in rat spleen was determined after 60 min of intravenous administration of the compound; [125I]- is used as radioactive isotope; format: ADME, organism-based; conditions: in vivo, 1 h
Method in brief: (§5)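 Rats, three per group, under ether anaesthesia, received 10 μCi of [¹²⁵I]-labelled tracer in 0.2 mL saline into the femoral vein. They were killed by cardiac excision under ether at each time point. Organs were removed, weighed and counted. Percent dose per organ was calculated against counts of a 1% aliquot of the injected dose (100-fold diluted) counted at the same time.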

[18] = Biodistribution in rat spleen was determined after 240 min of intravenous administration of the compound; [125I]- is used as radioactive isotope; format: ADME, organism-based; conditions: in vivo, 4 h; method in brief: as §5
[19] = Biodistribution in rat skin was determined after 240 min of intravenous administration of the compound; [125I]- is used as radioactive isotope; format: ADME, organism-based, Zone of skin; conditions: in vivo, 4 h; method in brief: as §5
[20] = Distribution ratio in cortex and cerebellum was determined after 11 hrs of intravenous administration of the compound; [125I]- is used as radioactive isotope; format: ADME, tissue-based; conditions: rat; method in brief: as §1
[21] = Distribution ratio in cortex and cerebellum was determined after 2 min of intravenous administration of the compound; [125I]- is used as radioactive isotope; format: ADME, tissue-based; conditions: rat; method in brief: as §1
[22] = Regional brain distribution in rat hypothalamus was determined after 24 hours of intravenous administration of the compound; [125I]- is used as radioactive isotope; format: ADME, tissue-based; conditions: in vivo; method in brief: as §4
[23] = Regional brain distribution in rat cerebellum was determined after 11 hours of intravenous administration of the compound; [125I]- is used as radioactive isotope; format: ADME, tissue-based; conditions: in vivo; method in brief: as §4
[24] = Regional brain distribution in rat hippocampus was determined after 6 hours of intravenous administration of the compound; [125I]- is used as radioactive isotope; format: ADME, tissue-based; conditions: in vivo; method in brief: as §4
[25] = Biodistribution in rat heart was determined after 30 min of intravenous administration of the compound; [125I]- is used as radioactive isotope; format: ADME, organism-based; conditions: in vivo, 0.5 h; method in brief: as §2
[26] = Biodistribution in rat lung was determined after 60 min of intravenous administration of the compound; [125I]- is used as radioactive isotope; format: ADME, organism-based; conditions: in vivo, 1 h; method in brief: as §2
[27] = Distribution ratio in hippocampus and cerebellum was determined after 11 hrs of intravenous administration of the compound; [125I]- is used as radioactive isotope; format: ADME, tissue-based; conditions: rat; method in brief: as §1
[28] = Regional brain distribution in rat cerebellum was determined after 60 min of intravenous administration of the compound; [125I]- is used as radioactive isotope; format: ADME, tissue-based; conditions: in vivo, 1 h; method in brief: as §4
[29] = Biodistribution in rat liver was determined after 11 hours of intravenous administration of the compound; [125I]- is used as radioactive isotope; format: ADME, organism-based; conditions: in vivo; method in brief: as §2
[30] = Distribution ratio in cortex and cerebellum was determined after 6 hrs of intravenous administration of the compound; [125I]- is used as radioactive isotope; format: ADME, tissue-based; conditions: rat; method in brief: as §1
[31] = Regional brain distribution in rat hypothalamus was determined after 11 hours of intravenous administration of the compound; [125I]- is used as radioactive isotope; format: ADME, tissue-based; conditions: in vivo; method in brief: as §4

Sodium-dependent dopamine transporter, sequence (Q01959 whole entry): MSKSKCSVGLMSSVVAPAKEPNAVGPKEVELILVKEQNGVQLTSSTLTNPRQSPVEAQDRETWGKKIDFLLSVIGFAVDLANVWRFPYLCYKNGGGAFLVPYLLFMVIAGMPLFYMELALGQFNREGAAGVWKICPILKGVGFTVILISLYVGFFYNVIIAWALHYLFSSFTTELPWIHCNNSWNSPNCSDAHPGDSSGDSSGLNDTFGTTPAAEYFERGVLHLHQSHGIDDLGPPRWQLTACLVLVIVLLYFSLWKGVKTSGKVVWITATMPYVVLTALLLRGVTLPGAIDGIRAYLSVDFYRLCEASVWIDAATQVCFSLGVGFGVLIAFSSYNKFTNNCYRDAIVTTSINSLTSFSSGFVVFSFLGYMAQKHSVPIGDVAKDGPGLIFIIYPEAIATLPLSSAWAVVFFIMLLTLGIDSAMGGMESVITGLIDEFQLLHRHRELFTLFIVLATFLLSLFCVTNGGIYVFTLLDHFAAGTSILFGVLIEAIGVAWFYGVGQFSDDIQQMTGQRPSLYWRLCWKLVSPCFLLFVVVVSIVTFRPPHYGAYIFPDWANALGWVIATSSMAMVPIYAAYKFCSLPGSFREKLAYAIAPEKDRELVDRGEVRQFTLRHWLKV

Q: Which results are given for `CN(C)Cc1ccccc1Oc1ccc(I)cc1N`?
A: Dose/g [1]: 1.12%; Dose [2]: 2.67%; Dose [3]: 5.79%; Dose [4]: 2.12%; Dose/g [5]: 1.51%; Ki [6]: 309 nM; Dose/g [7]: 0.14%; Dose/g [8]: 0.12%; Dose/g [9]: 1.16%; Dose [10]: 1.08%; Dose/g [11]: 0.004%; Dose [12]: 1.77%; Dose/g [13]: 2.47%; Dose/g [14]: 2.19%; Dose [15]: 0.17%; Dose/g [16]: 1.16%; Dose [17]: 0.47%; Dose [18]: 0.13%; Dose [19]: 12.6%; Dose/g [20]: 0%; Dose/g [21]: 0.56%; Dose/g [22]: 0.006%; Dose/g [23]: 0.01%; Dose/g [24]: 0.059%; Dose [25]: 0.32%; Dose [26]: 1.79%; Dose/g [27]: 0.09%; Dose/g [28]: 0.41%; Dose [29]: 2.64%; Dose/g [30]: 0.58%; Dose/g [31]: 0.01%
